Experimental data from ChEMBL document CHEMBL4665666, “Discovery and characterization of trypanocidal cysteine protease inhibitors from the 'malaria box'” (Eur J Med Chem, 2019).

Experiments:
Cruzipain = Cruzipain (Trypanosoma cruzi, UniProt P25779); test: Inhibition of recombinant Trypanosoma cruzi cruzain using Z-FR-AMC as substrate and measured at 12 sec interval for 5 mins without preincubation by fluorimetric analysis
How it was run: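 Cruzain (recombinant, 1 nM) in 0.1 M sodium acetate pH 5.5 with 0.01% Triton X-100 and 1 mM β-mercaptoethanol; Z-FR-AMC 2.5 µM, read at 340/440 nm every 12 s for 5 min, with or without 10 min enzyme–compound pre-incubation. […] For mechanism and Ki, 0.3–20.0 µM substrate and five inhibitor levels were used, with Lineweaver-Burk plots.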

[1] = target: Rhodesain (Trypanosoma brucei rhodesiense) (UniProt Q95PM0); test: Inhibition of recombinant Trypanosoma brucei rhodesain expressed in Pichia pastoris at 300 uM using Z-FR-AMC as substrate preincubated for 10 mins followed by substrate addition and measured at 12 sec interval for 5 mins by fluorimetric analysis relative to control; settings: time 15.0 min
Sequence of Rhodesain (Trypanosoma brucei rhodesiense) (Q95PM0 1-450): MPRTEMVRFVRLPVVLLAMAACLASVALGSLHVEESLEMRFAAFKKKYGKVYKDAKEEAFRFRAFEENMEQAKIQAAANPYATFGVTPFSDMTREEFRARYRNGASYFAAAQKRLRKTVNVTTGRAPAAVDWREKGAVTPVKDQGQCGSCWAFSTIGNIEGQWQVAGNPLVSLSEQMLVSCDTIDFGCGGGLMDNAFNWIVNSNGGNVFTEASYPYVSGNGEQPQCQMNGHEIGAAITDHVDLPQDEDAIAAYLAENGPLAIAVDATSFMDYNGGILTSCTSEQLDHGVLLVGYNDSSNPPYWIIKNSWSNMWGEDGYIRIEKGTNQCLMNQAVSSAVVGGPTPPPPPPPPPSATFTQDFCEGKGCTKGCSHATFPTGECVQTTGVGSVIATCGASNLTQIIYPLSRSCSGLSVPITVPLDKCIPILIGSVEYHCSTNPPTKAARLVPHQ
How it was run: (§1)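 Run with no pre-incubation or with 10 min enzyme-compound pre-incubation. Fluorescence read at 340/440 nm. Concentration was set by solubility under assay conditions. Inhibition is against DMSO, with E-64 as positive control; triplicate.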

[2] = system: Trypanosoma brucei rhodesiense; test: Trypanocidal activity against Trypanosoma brucei rhodesiense STI B900 assessed as reduction in parasite viability; type: functional, organism-based
[3] = target: Cruzipain (Trypanosoma cruzi) (UniProt P25779); test: Inhibition of recombinant Trypanosoma cruzi cruzain at 300 uM using Z-FR-AMC as substrate and measured at 12 sec interval for 5 mins without preincubation by fluorimetric analysis relative to control
Sequence of Cruzipain (Trypanosoma cruzi) (P25779 123-467 limits assumed): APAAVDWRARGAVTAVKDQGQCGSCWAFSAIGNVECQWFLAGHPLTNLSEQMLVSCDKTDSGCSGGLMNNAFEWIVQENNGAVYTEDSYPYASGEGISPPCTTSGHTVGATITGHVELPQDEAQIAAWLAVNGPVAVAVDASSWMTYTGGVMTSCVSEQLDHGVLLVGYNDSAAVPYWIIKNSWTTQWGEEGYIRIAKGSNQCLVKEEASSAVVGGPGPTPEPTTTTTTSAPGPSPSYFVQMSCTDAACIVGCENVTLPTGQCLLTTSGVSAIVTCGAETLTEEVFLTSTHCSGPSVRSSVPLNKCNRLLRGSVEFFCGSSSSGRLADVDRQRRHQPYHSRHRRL
How it was run: (§2)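 Recombinant rhodesain or cruzain (1 nM) in 0.1 M sodium acetate pH 5.5, 0.01% Triton X-100, 1 mM β-mercaptoethanol. Compound at a single concentration, either without or after 10 min enzyme pre-incubation. Z-FR-AMC 2.5 µM, read at 340/440 nm every 12 s for 5 min. Inhibition is relative to DMSO, with E-64 as positive control. Done in duplicate (primary screen) or triplicate.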

[4] = target: Cruzipain (Trypanosoma cruzi) (UniProt P25779); test: Inhibition of recombinant Trypanosoma cruzi cruzain at 10 uM using Z-FR-AMC as substrate and measured at 12 sec interval for 5 mins without preincubation by fluorimetric analysis relative to control; how it was run: as §2
[5] = target: Cruzipain (Trypanosoma cruzi) (UniProt P25779); test: Inhibition of recombinant Trypanosoma cruzi cruzain at 100 uM preincubated with BSA for 5 mins followed by incubation with enzyme for 5 mins followed by substrate addition relative to control; settings: time 10.0 min
How it was run: (§3)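 For BSA sensitivity, compound was held 5 min with BSA (2 mg/mL in 0.001% Triton X-100), then 5 min with 1 nM cruzain, before substrate was added and activity monitored. Parallel runs omitted BSA under otherwise identical conditions.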

cathepsin S [6] = target: T1, cathepsin S (Homo sapiens, UniProt P25774); test: Inhibition of recombinant human cathepsin S expressed in Escherichia coli at 100 uM using Z-VVR-AMC as substrate and measured after 15 mins without preincubation by microplate reader based assay relative to control; settings: probe Z-VVR-AMC
T1 sequence (P25774 whole entry): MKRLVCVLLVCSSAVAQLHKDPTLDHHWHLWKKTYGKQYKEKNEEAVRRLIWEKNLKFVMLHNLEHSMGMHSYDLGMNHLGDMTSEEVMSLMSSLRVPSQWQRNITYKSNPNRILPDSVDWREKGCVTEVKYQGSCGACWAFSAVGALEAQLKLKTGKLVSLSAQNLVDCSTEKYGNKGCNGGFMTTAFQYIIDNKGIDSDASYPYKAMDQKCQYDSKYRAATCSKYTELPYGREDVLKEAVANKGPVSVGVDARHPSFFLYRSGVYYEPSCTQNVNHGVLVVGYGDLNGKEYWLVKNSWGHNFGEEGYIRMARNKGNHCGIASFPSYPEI
How it was run: (§4)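 Run with or without 5 min compound–enzyme pre-incubation. AMC fluorescence at 380/460 nm over 15 min. Inhibition relative to DMSO (2% final); E64 1 µM as positive control. Two independent experiments, each in triplicate.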

[7] = target: Cruzipain (Trypanosoma cruzi) (UniProt P25779); test: Inhibition of recombinant Trypanosoma cruzi cruzain at 100 uM preincubated for 10 mins in presence of 0.1% Triton X-100 relative to control
How it was run: (§5)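 To test detergent sensitivity, cruzain was pre-incubated 10 min at room temperature with compound with no Triton X-100, 0.01% or 0.1% Triton X-100. Cleavage of Z-FR-AMC was then followed at pH 5.5 in acetate buffer. Percent inhibition was compared across detergent levels.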

[8] = target: Rhodesain (Trypanosoma brucei rhodesiense) (UniProt Q95PM0); test: Inhibition of recombinant Trypanosoma brucei rhodesain expressed in Pichia pastoris at 5 uM using Z-FR-AMC as substrate and measured at 12 sec interval for 5 mins without preincubation by fluorimetric analysis relative to control
How it was run: as §2, with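 “pre-incubation.” for “pre-incubation. Z-FR-AMC 2.5 µM, read at 340/440 nm every 12 s for 5 min.”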

[9] = target: Rhodesain (Trypanosoma brucei rhodesiense) (UniProt Q95PM0); test: Inhibition of recombinant Trypanosoma brucei rhodesain expressed in Pichia pastoris at 5 uM using Z-FR-AMC as substrate preincubated for 10 mins followed by substrate addition and measured at 12 sec interval for 5 mins by fluorimetric analysis relative to control; settings: time 15.0 min
How it was run: as §2, with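 “pre-incubation.” for “pre-incubation. Z-FR-AMC 2.5 µM, read at 340/440 nm every 12 s for 5 min.”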

cathepsin B [10] = target: T2, cathepsin B (Rattus norvegicus, UniProt P00787); test: Inhibition of rat cathepsin B at 100 uM using Z-FR-AMC as substrate preincubated for 5 mins followed by substrate addition and measured after 15 mins by microplate reader based assay relative to control; settings: probe Z-FR-AMC
T2 sequence (P00787 whole entry): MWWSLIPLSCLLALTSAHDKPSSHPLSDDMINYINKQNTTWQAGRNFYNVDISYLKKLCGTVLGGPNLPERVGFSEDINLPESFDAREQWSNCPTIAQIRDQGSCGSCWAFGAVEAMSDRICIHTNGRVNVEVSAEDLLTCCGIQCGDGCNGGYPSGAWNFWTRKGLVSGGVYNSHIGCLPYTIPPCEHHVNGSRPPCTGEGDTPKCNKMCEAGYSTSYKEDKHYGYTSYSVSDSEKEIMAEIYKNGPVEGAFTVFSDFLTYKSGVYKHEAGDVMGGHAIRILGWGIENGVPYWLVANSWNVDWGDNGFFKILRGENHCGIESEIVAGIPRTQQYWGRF

cathepsin B [11] = target: T2, cathepsin B; test: Inhibition of rat cathepsin B at 100 uM using Z-FR-AMC as substrate measured after 15 mins without preincubation by microplate reader based assay relative to control; settings: probe Z-FR-AMC
How it was run: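 Rat cathepsin B (20 nM) at 25°C in 100 mM sodium phosphate, 100 mM NaCl, 1 mM EDTA, 1 mM DTT, 0.01% CHAPS. Compound pre-incubated 0 or 5 min with enzyme; Z-FR-AMC 50 µM, ex 380/em 440 nm, monitored 15 min. Inhibition is versus 2% DMSO, with 1 µM E64 control. Two independent experiments in triplicate.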

[12] = target: Cruzipain (Trypanosoma cruzi) (UniProt P25779); test: Inhibition of recombinant Trypanosoma cruzi cruzain at 100 uM preincubated for 10 mins in presence of 0.01% Triton X-100 relative to control; how it was run: as §5
[13] = target: Cruzipain (Trypanosoma cruzi) (UniProt P25779); test: Inhibition of recombinant Trypanosoma cruzi cruzain at 10 uM using Z-FR-AMC as substrate preincubated for 10 mins followed by substrate addition and measured at 12 sec interval for 5 mins by fluorimetric analysis relative to control; settings: time 15.0 min; how it was run: as §2
[14] = target: Rhodesain (Trypanosoma brucei rhodesiense) (UniProt Q95PM0); test: Inhibition of recombinant Trypanosoma brucei rhodesain expressed in Pichia pastoris at 300 uM using Z-FR-AMC as substrate and measured at 12 sec interval for 5 mins without preincubation by fluorimetric analysis relative to control; how it was run: as §1
[15] = target: Cruzipain (Trypanosoma cruzi) (UniProt P25779); test: Inhibition of recombinant Trypanosoma cruzi cruzain at 5 uM using Z-FR-AMC as substrate preincubated for 10 mins followed by substrate addition and measured at 12 sec interval for 5 mins by fluorimetric analysis relative to control; settings: time 15.0 min
How it was run: as §2, with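 “pre-incubation.” for “pre-incubation. Z-FR-AMC 2.5 µM, read at 340/440 nm every 12 s for 5 min.”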

[16] = target: Cruzipain (Trypanosoma cruzi) (UniProt P25779); test: Inhibition of recombinant Trypanosoma cruzi cruzain at 100 uM preincubated for 10 mins in absence of Triton X-100 relative to control; how it was run: as §5
[17] = target: Rhodesain (Trypanosoma brucei rhodesiense) (UniProt Q95PM0); test: Inhibition of recombinant Trypanosoma brucei rhodesain expressed in Pichia pastoris at 10 uM using Z-FR-AMC as substrate preincubated for 10 mins followed by substrate addition and measured at 12 sec interval for 5 mins by fluorimetric analysis relative to control; settings: time 15.0 min; how it was run: as §2
cathepsin S [18] = target: T1, cathepsin S; test: Inhibition of recombinant human cathepsin S expressed in Escherichia coli at 100 uM using Z-VVR-AMC as substrate preincubated for 10 mins followed by substrate addition and measured after 15 mins by microplate reader based assay relative to control; settings: probe Z-VVR-AMC, in the assay text read “preincubated for 5 mins” for “preincubated for 10 mins”, time 20 min; how it was run: as §4
[19] = target: Cruzipain (Trypanosoma cruzi) (UniProt P25779); test: Inhibition of recombinant Trypanosoma cruzi cruzain at 100 uM preincubated with enzyme for 5 mins followed by substrate addition in absence of BSA relative to control; how it was run: as §3

Sequence of Cruzipain (P25779 whole entry): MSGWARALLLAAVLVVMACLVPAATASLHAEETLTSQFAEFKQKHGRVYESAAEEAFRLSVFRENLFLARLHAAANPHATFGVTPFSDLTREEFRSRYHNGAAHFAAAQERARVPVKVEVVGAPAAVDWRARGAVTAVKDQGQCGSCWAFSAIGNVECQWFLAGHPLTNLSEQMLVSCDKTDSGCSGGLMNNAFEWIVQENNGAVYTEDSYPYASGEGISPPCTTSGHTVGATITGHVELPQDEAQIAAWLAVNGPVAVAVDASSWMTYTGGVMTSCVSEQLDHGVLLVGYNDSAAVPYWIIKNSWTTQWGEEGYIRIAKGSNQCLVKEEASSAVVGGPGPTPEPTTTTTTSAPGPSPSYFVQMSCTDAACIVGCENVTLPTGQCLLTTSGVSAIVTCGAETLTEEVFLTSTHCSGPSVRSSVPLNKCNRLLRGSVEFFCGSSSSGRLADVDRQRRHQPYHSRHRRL

Work on `Cn1c(=O)n(C)c2cc(CNCCNc3ccnc4cc(Cl)ccc34)ccc21` yielded an IC50 (Cruzipain) of 145 µM, an inhibition [1] of 71% and an IC50 [2] of 0.4 µM. It also gave an inhibition [3] of 75%, an inhibition [4] of 13% and an inhibition [5] of 87.8%. For the same compound, the inhibition at 0.25 h, 100 µM (cathepsin S [6]) was 4.7%, the inhibition [7] was 56.4% and the inhibition [8] was 47.7%. The inhibition [9] was 81.4%, the inhibition at 0.25 h, 100 µM (cathepsin B [10]) was 11.7% and the inhibition at 0.25 h, 100 µM (cathepsin B [11]) was 9.9%. For the same compound, the inhibition [12] was 74.8%, the inhibition [13] was 18% and the inhibition [14] was 67%. It also gave an inhibition [15] of 79.7%, an inhibition [16] of 64.5% and an inhibition [17] of 12%. It also gave an inhibition at 0.25 h, 100 µM (cathepsin S [18]) of 8.4% and an inhibition [19] of 62.1%.
`Cl.Cl.Clc1cc(Br)ccc1-c1ccc(CNCC2CCNCC2)o1` was tested, and the IC50 (Cruzipain) was 26 µM, the inhibition [1] was 75% and the IC50 [2] was 0.1 µM. It also gave an inhibition [3] of 78%, an inhibition [4] of 25% and an inhibition [5] of 90.1%. It also gave an inhibition at 0.25 h, 100 µM (cathepsin S [6]) of 27.1%, an inhibition [7] of 76.7% and an inhibition [8] of 31.3%. It also gave an inhibition [9] of 49.6%, an inhibition at 0.25 h, 100 µM (cathepsin B [10]) of 3.2% and an inhibition at 0.25 h, 100 µM (cathepsin B [11]) of 1.3%. The inhibition [12] was 67.1%, the inhibition [13] was 15% and the inhibition [14] was 96%. The inhibition [15] was 56.7%, the inhibition [16] was 96.8% and the inhibition [17] was 2%. For the same compound, the inhibition at 0.25 h, 100 µM (cathepsin S [18]) was 29.8% and the inhibition [19] was 86.2%.
